Data reported in ChEMBL document CHEMBL1772948, “Chemistry and biology of macrolide antiparasitic agents” (J Med Chem, 2011).
In brackets after ≈: the same amount, converted by molar mass. Activity calls are given as the source filed them. The rule behind the calls is not given here.

Experiments:
Toxoplasma gondii [1] = assay: Antiparasitic activity against yellow fluorescent protein expressing Toxoplasma gondii 2F-1 infected in HFF treated immediately after infection measured after 48 hrs; type: functional, organism-based; conditions: 2F-1, 48 h
Toxoplasma gondii [2] = assay: Antiparasitic activity against yellow fluorescent protein expressing Toxoplasma gondii 2F-1 infected in HFF treated 6 hrs after infection measured after 48 hrs; type: functional, organism-based
Toxoplasma gondii [3] = assay: Antiparasitic activity against Toxoplasma gondii 2F-1 expressing yellow fluorescent protein infected in HFF after 4 days; type: functional, organism-based; conditions: 2F-1, 96 h
Toxoplasma gondii [4] = assay: Antiparasitic activity against green fluorescent protein expressing […] deficient Toxoplasma gondii RH infected in HFF assessed as decrease in density of parasitophorous vacuoles at 10 uM treated immediately after infection measured after 24 hrs by microscopic analysis; type: functional, organism-based
How it was run: (§1)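 GFP T. gondii RHΔhxgprt in HFF, compound (10 μM) added either with the inoculum ("0h") or after 6 h pre-infection and washing ("6h"); vacuoles per microscope field scored at 24 h, at least 20 random fields from each of three experiments.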

Toxoplasma gondii [5] = assay: Antiparasitic activity against yellow fluorescent protein expressing Toxoplasma gondii 2F-1 treated 6 hrs after infection for 42 hrs followed by reinoculated into fresh HFF monolayers measured after 48 hrs; type: functional, organism-based
How it was run: (§2)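 Two-cycle protocol in HFF at 37 °C, 5% CO2, DMEM with 10% FBS. "0h": compound added with parasites, 48 h. "6h": parasites pre-incubated 6 h, uninvaded parasites removed, fresh medium with compound added, 42 h. Released tachyzoites were then harvested, purified and inoculated into fresh HFF without compound for the 2nd cycle. At least triplicate.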

Toxoplasma gondii [6] = assay: Antiparasitic activity against green fluorescent protein expressing […] deficient Toxoplasma gondii RH infected in HFF assessed as decrease in density of parasitophorous vacuoles at 10 uM treated 6 hrs after infection measured after 24 hrs by microscopic analysis; type: functional, organism-based; how it was run: as §1
Toxoplasma gondii [7] = assay: Antiparasitic activity against green fluorescent protein expressing […] deficient Toxoplasma gondii RH infected in HFF at 5 to 50 uM treated 6 hrs after infection measured after 48 hrs; type: functional, organism-based
How it was run: (§3)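 GFP-expressing RHΔhxgprt tachyzoites were grown on HFF on glass coverslips in 12-well plates (2×10^4/well). Compound was added either with the parasites ("0h", 48 h) or after a 6 h pre-infection and medium change ("6h", 42 h). Parasites per vacuole were counted by fluorescence microscopy in at least 50 random vacuoles per well. Three independent experiments.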

Bacillus subtilis = assay: Antibacterial activity against Bacillus subtilis; type: functional
Toxoplasma gondii [8] = assay: (§4) Antiparasitic activity against green fluorescent protein expressing hwgprt deficient Toxoplasma gondii RH infected in HFF assessed as reduction of ycf24/UPRT genes copy number ratio at 1 uM treated for 48 hrs after 6 hrs infection followed by reinoculated into fresh HFF monolayers measured after 48 hrs by RT-PCR analysis; type: functional
Toxoplasma gondii [9] = assay: as §4, with “0.1” for “1”; type: functional
How it was run: (§5)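 Tachyzoites were seeded on confluent HFF monolayers in 6-well plates at 2×10^5 per well, in DMEM with 10% FBS and 1% PS at 37 °C, 5% CO2. After 6 h pre-infection, the medium was replaced with medium containing compound for 42 h. Released parasites were reinoculated into fresh HFF without drug for 48 h, collected by centrifugation, and measured by qPCR as the ratio of plastid ycf24 to nuclear UPRT copies. At least triplicate.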

Toxoplasma gondii [10] = assay: Antiparasitic activity against green fluorescent protein expressing […] deficient Toxoplasma gondii RH assessed as parasite doubling time at 5 to 50 uM treated immediately after infection for 48 hrs followed by reinoculated into fresh HFF monolayers measured after 48 hrs; type: functional
How it was run: (§6)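 HFF were grown on glass coverslips in 12-well plates and infected with 2×10^4 GFP tachyzoites per well. Compound was added with the inoculum; the first cycle ran 48 h, and the second cycle ran in fresh HFF without drug. Parasites per vacuole were counted by fluorescence microscopy, at least 50 random vacuoles per well, to derive doubling time. Three independent experiments.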

Toxoplasma gondii [11] = assay: Antiparasitic activity against green fluorescent protein expressing hwgprt deficient Toxoplasma gondii RH infected in HFF assessed as reduction of ycf24/UPRT genes copy number ratio at 10 uM treated for 42 hrs starting 6 hrs after infection followed by reinoculated into fresh HFF monolayers measured after 48 hrs by RT-PCR analysis
Toxoplasma gondii [12] = assay: Antiparasitic activity against green fluorescent protein expressing […] deficient Toxoplasma gondii RH infected in HFF at 5 to 50 uM treated 6 hrs after infection measured after 48 hrs followed by reinoculated into fresh HFF monolayers measured after 48 hrs; type: functional, organism-based; how it was run: as §3
Toxoplasma gondii [13] = assay: Antiparasitic activity against green fluorescent protein expressing hwgprt deficient Toxoplasma gondii RH infected in HFF at 5 to 50 uM treated immediately after infection measured after 48 hrs; type: functional, organism-based; how it was run: as §3
Toxoplasma gondii [14] = assay: Antiparasitic activity against clindamycin-resistant Toxoplasma gondii 4 infected in HFF assessed as reduction of ycf24/UPRT genes copy number ratio at 10 uM treated for 48 hrs immediately after infection followed by reinoculated into fresh HFF monolayers measured after 48 hrs by RT-PCR analysis; type: functional
How it was run: (§7)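 Tachyzoites were seeded on confluent HFF in 6-well plates at 2×10^5 per well, in DMEM with 10% FBS and 1% PS at 37 °C, 5% CO2. Compound was added together with the parasite inoculum, and cultures ran 48 h. Harvested tachyzoites were reinoculated into fresh HFF without drug for a second cycle. Parasites were pelleted by centrifugation and the plastid ycf24 to nuclear UPRT copy ratio was read by qPCR (40 cycles, 94 °C 3 s / 60 °C 30 s). At least triplicate.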

Toxoplasma gondii [15] = assay: Antiparasitic activity against clindamycin-resistant Toxoplasma gondii 4 infected in HFF assessed as reduction of ycf24/UPRT genes copy number ratio at 1 uM treated for 48 hrs immediately after infection followed by reinoculated into fresh HFF monolayers measured after 48 hrs by RT-PCR analysis; type: functional
How it was run: as §7, with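 “CO2.” for “CO2. Compound was added together with the parasite inoculum, and cultures ran 48 h.”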

Toxoplasma gondii [16] = assay: Antiparasitic activity against green fluorescent protein expressing hwgprt deficient Toxoplasma gondii RH infected in HFF at 5 to 50 uM treated immediately after infection measured after 48 hrs followed by reinoculated into fresh HFF monolayers measured after 48 hrs; type: functional, organism-based
Toxoplasma gondii [17] = assay: Antiparasitic activity against green fluorescent protein expressing […] deficient Toxoplasma gondii RH infected in HFF assessed as parasite doubling time at 5 to 50 uM treated immediately after infection measured after 48 hrs; type: functional; how it was run: as §6
HFF = assay: Cytotoxicity against HFF after 48 hrs by MTS assay; type: cell-based; conditions: human
How it was run: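 Low-passage HFF seeded in 96-well plates and incubated 24h at 37 °C, then exposed to varying macrolide concentrations for 2 days; medium replaced with fresh medium plus MTS, 4h at 37 °C, absorbance 490 nm; CC50 = dose reducing viability by 50%.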

Toxoplasma gondii [18] = assay: Antiparasitic activity against green fluorescent protein expressing […] deficient Toxoplasma gondii RH infected in HFF assessed as reduction of ycf24/UPRT genes copy number ratio at 0.1 uM treated for 48 hrs immediately after infection followed by reinoculated into fresh HFF monolayers measured after 48 hrs by RT-PCR analysis; type: functional; how it was run: as §7
Toxoplasma gondii [19] = assay: Antiparasitic activity against clindamycin-resistant Toxoplasma gondii 4 infected in HFF assessed as reduction of ycf24/UPRT genes copy number ratio at 10 uM treated for 48 hrs after 6 hrs infection followed by reinoculated into fresh HFF monolayers measured after 48 hrs by RT-PCR analysis; type: functional; how it was run: as §5
Toxoplasma gondii [20] = assay: Antiparasitic activity against clindamycin-resistant Toxoplasma gondii 4 infected in HFF assessed as reduction of ycf24/UPRT genes copy number ratio at 0.1 uM treated for 48 hrs after 6 hrs infection followed by reinoculated into fresh HFF monolayers measured after 48 hrs by RT-PCR analysis; type: functional; how it was run: as §5
Toxoplasma gondii [21] = assay: Antiparasitic activity against clindamycin-resistant Toxoplasma gondii 4 infected in HFF assessed as reduction of ycf24/UPRT genes copy number ratio at 0.1 uM treated for 48 hrs immediately after infection followed by reinoculated into fresh HFF monolayers measured after 48 hrs by RT-PCR analysis; type: functional; how it was run: as §7
Toxoplasma gondii [22] = assay: Antiparasitic activity against green fluorescent protein expressing […] deficient Toxoplasma gondii RH infected in HFF assessed as reduction of ycf24/UPRT genes copy number ratio at 1 uM treated for 48 hrs immediately after infection followed by reinoculated into fresh HFF monolayers measured after 48 hrs by RT-PCR analysis; type: functional
How it was run: as §7, with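 “CO2.” for “CO2. Compound was added together with the parasite inoculum, and cultures ran 48 h.”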

Toxoplasma gondii [23] = assay: Antiparasitic activity against green fluorescent protein expressing hwgprt deficient Toxoplasma gondii RH infected in HFF assessed as reduction of ycf24/UPRT genes copy number ratio at 10 uM […] followed by reinoculated into fresh HFF monolayers measured after 48 hrs by RT-PCR analysis; type: functional
Toxoplasma gondii [24] = assay: Antiparasitic activity against yellow fluorescent protein expressing Toxoplasma gondii 2F-1 treated immediately after infection for 48 hrs followed by reinoculated into fresh HFF monolayers measured after 48 hrs; type: functional, organism-based; conditions: 2F-1, 48 h; how it was run: as §2
Toxoplasma gondii [25] = assay: Antiparasitic activity against clindamycin-resistant Toxoplasma gondii 4 infected in HFF assessed as reduction of ycf24/UPRT genes copy number ratio at 1 uM treated for 48 hrs after 6 hrs infection followed by reinoculated into fresh HFF monolayers measured after 48 hrs by RT-PCR analysis; type: functional
Toxoplasma gondii [26] = assay: Antiparasitic activity against green fluorescent protein expressing hwgprt deficient Toxoplasma gondii RH at 5 uM treated immediately after infection for 48 hrs followed by reinoculated into fresh HFF monolayers measured after 48 hrs; type: functional, organism-based; how it was run: as §2
Toxoplasma gondii [27] = assay: Antiparasitic activity against green fluorescent protein expressing […] deficient Toxoplasma gondii RH infected in HFF assessed as parasite doubling time at 5 uM treated immediately after infection measured after 48 hrs; type: functional; how it was run: as §6
Toxoplasma gondii [28] = assay: Antiparasitic activity against green fluorescent protein expressing […] deficient Toxoplasma gondii RH assessed as parasite doubling time at 5 uM treated immediately after infection for 48 hrs followed by reinoculated into fresh HFF monolayers measured after 48 hrs; type: functional; how it was run: as §6
Toxoplasma gondii [29] = assay: Antiparasitic activity against green fluorescent protein expressing […] deficient Toxoplasma gondii RH infected in HFF at 5 uM treated immediately after infection measured after 48 hrs; type: functional, organism-based; how it was run: as §3
Toxoplasma gondii [30] = assay: Antiparasitic activity against green fluorescent protein expressing hwgprt deficient Toxoplasma gondii RH at 5 uM treated 6 hrs after infection for 42 hrs followed by reinoculated into fresh HFF monolayers measured after 48 hrs; type: functional, organism-based; how it was run: as §2
Toxoplasma gondii [31] = assay: Antiparasitic activity against green fluorescent protein expressing […] deficient Toxoplasma gondii RH infected in HFF at 5 uM treated 6 hrs after infection measured after 48 hrs; type: functional, organism-based; how it was run: as §3

Structure (SMILES) | IC50 (Toxoplasma gondii [1]) [µM] | IC50 (Toxoplasma gondii [2]) [µM] | IC50 (Toxoplasma gondii [3]) [µM] | Activity (Toxoplasma gondii [4]) | IC50 (Toxoplasma gondii [5]) [µM] | MIC (Bacillus subtilis) [µM] | Ratio (Toxoplasma gondii [8]) | Ratio (Toxoplasma gondii [9]) | Ratio (Toxoplasma gondii [11]) | Ratio (Toxoplasma gondii [14]) | Ratio (Toxoplasma gondii [15]) | CC50 (HFF) [µM] | Ratio (Toxoplasma gondii [18]) | Ratio (Toxoplasma gondii [19]) | Ratio (Toxoplasma gondii [20]) | Ratio (Toxoplasma gondii [21]) | Ratio (Toxoplasma gondii [22]) | Ratio (Toxoplasma gondii [23]) | IC50 (Toxoplasma gondii [24]) [µM] | Ratio (Toxoplasma gondii [25]) | also measured
CC[C@H]1OC(=O)[C@H](C)[C@@H](O[C@H]2C[C@@](C)(OC)[C@@H](O)[C@H](C)O2)[C@H](C)[C@@H](O[C@@H]2O[C@H](C)C[C@H](N(C)C)[C@H]2O)[C@](C)(O)C[C@@H](C)CN(C)[C@H](C)[C@@H](O)[C@]1(C)O [AZITHROMYCIN] | 29 | 44 | 20 | inactive | 0.6 | 0.15 (≈ 0.112 µg/mL) | 3 | 15 | 10 | 10 | 8 | 174 | 7 | 4 | 13 | 18 | 7 | 3 | 0.6 | 3 | Activity (Toxoplasma gondii [6]): inactive; Activity (Toxoplasma gondii [7]): Active; Time (Toxoplasma gondii [10]): >16 h; Activity (Toxoplasma gondii [12]): Active; Activity (Toxoplasma gondii [13]): Active; Activity (Toxoplasma gondii [16]): Active; Time (Toxoplasma gondii [17]): 9.5 h
CC[C@H]1OC(=O)[C@H](C)[C@@H](O[C@H]2C[C@@](C)(OC)[C@@H](O)[C@H](C)O2)[C@H](C)[C@@H](O[C@@H]2O[C@H](C)C[C@H](N(C)C)[C@H]2O)[C@](C)(O)C[C@@H](C)CN(Cc2ccccc2)[C@H](C)[C@@H](O)[C@]1(C)O | 5 | 9 | 2 | Active | 0.5 | 0.3 (≈ 0.248 µg/mL) | 5 | 17 | 13 | 11 | 8 | 32 | 13 | 5 | 15 | 23 | 7 | 6 | 0.5 | 3 | Activity (Toxoplasma gondii [26]): Active; Time (Toxoplasma gondii [27]): 9.5 h; Time (Toxoplasma gondii [28]): >16 h; Activity (Toxoplasma gondii [29]): Active; Activity (Toxoplasma gondii [30]): Active; Activity (Toxoplasma gondii [31]): Active
